Screening results from PubChem BioAssay.
PGC1a acetyl inh – modulators of PGC1a acetylation; 350,000 tested, 0.17% active; AID 651687; inhibition, % at 15.6 µM; U2OS PGC1a acetylation, AlphaScreen anti-acetyl-lysine; with virally co-expressed GCN5 acetyltransferase;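 active = every replicate shows inhibition of at least 40%; inconclusive = mean inhibition at least 40% but some replicate below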;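 note: 0% = neutral control wells and 100% = positive control wells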
MITF TRPM1 HTS – increases MITF-driven TRPM1 promoter luciferase signal; SK-MEL-5 TRPM1-promoter luciferase, 24 h; % of positive control, neutral wells = 0; activation, % at 12.5 µM; 300,000 tested, 0.75% active; AID 588334;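 active = mean activation of at least 80% with every replicate also reaching 80%; inconclusive = mean reaches 80% but some replicate falls short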;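 note: 0% = neutral control wells and 100% = parthenolide positive control wells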
Wnt bcat act – activators of Wnt/beta-catenin signaling; activation, % at 9.35 µM; 300,000 tested, 1.2% active; Wnt/beta-catenin reporter cell assay, activator, plate reader; in the data active = activation above about 30%, passing the limit was not always enough; inconclusive = no clear call, values can overlap the other calls;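 note: 0% = neutral control wells and 100% = positive control wells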
Cneo AK release – Cryptococcus neoformans lysis via adenylate kinase release | C. neoformans lysis, adenylate kinase release luminescence, 4 h; normalised: neutral wells 0, clomiphene wells 100 | lysis activity, % at 15 µM | 360,000 tested, 0.2% active;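 active = mean lysis activity across replicates of at least 80%, whatever share of replicates individually reach that level; inactive = mean lysis activity below 80%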
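read-out = cell lysis signal | test system = log-phase Cryptococcus neoformans yeast cells | input = cells at 5 × 10^6 per mL | medium = fresh YPD growth medium | signal = luminescent adenylate kinase detection reagent | timing = 4 h at 37 °C static, read 1 h later | dosing = single dose | controls = Clomiphene as positive lysis control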
* = called active by the depositor; ? = inconclusive; . = no result shown; ! = repeats disagree. In the library only some 1.5% were active in any assay of this set; here they are far more common.

SMILES | PGC1a acetyl inh | MITF TRPM1 HTS | Wnt bcat act | Cneo AK release
CCOC(=O)COc1ccc(C(=O)NC2CCCCC2)cc1 | 5.7 | -6.2 | 5.4 | .
COc1ccc(N=Cc2c(O)c3ccccc3n2C(C)=O)cc1 | 7.9 | 28.4 | 30.3* | -0.7
CC(C)n1cnc2cc(NCc3nc4ccccc4n3C)ccc21 | 4.9 | 12.2 | 14.4 | -6.0
O=C(O)C[C@@H]1C[C@H]2c3cc(NC(=O)C4CCC4)ccc3O[C@H]2[C@@H](CO)O1 | -6.2 | . | . | .
C[C@@H]1CN([C@@H](C)CO)C(=O)c2cc(-c3ccncc3)cnc2O[C@H]1CN(C)Cc1ccc(F)cc1 | -3.8 | . | . | 0.1
Cc1ccc(OCC(=O)Nc2ccccc2C(N)=O)cc1 | 9.1 | 61.3 | 56.7* | -1.2
CNC[C@H]1Oc2ccc(NC(=O)Cc3cn(C)c4ccccc34)cc2CC(=O)N([C@@H](C)CO)C[C@H]1C | 0.0 | -4.6 | 0.2 | 82.7*!
O=C(NC1CCCCC1)c1ccc(-c2cccc([N+](=O)[O-])c2)o1 | . | 115.7* | 32.2* | 0.2
Cc1ccc(NC(=O)C(=O)NCCCN2CCCC2=O)cc1 | . | 55.9 | 42.7* | -7.6
CCC(=O)N1CC(=O)N2[C@H](C1)[C@@H](c1ccc(-c3ccccc3F)cc1)[C@@H]2CO | -5.7 | . | . | .
CC(=O)NC(NC(=S)Nc1ccc(N=Nc2ccccc2)cc1)C(Cl)(Cl)Cl (configuration not stated) | -16.0 | . | 47.4* | 1.1
CCCNC(=O)C[C@@H]1CC[C@H]2[C@@H](COC[C@@H](O)CN2Cc2cccc(F)c2)O1 | 10.6 | . | . | 6.3
COCCNc1oc(-c2ccc(Cl)cc2)nc1C#N | 3.2 | 81.3* | 43.1* | 0.2
Cc1ccc(S(=O)(=O)N(C)C[C@H]2OCCCC[C@H](C)Oc3ccc(NC(=O)Cc4ccccc4)cc3C(=O)N([C@H](C)CO)C[C@@H]2C)cc1 | 6.3 | . | . | 56.6
C[C@@H]1CCCCO[C@@H](CN(C)C(=O)Nc2ccc3c(c2)OCO3)[C@@H](C)CN([C@@H](C)CO)C(=O)c2cc(NC(=O)NC3CCCCC3)ccc2O1 | -1.1 | . | . | .
CN1/C(=C\C=C2/C(=O)Oc3ccccc3C2=O)C(C)(C)c2ccccc21 | . | . | 52.3* | .
O=C(N/N=C(\c1ccccc1)c1ccccn1)c1cccc([N+](=O)[O-])c1 | 9.5 | -81.4 | . | .
CO[C@@H]1CN(C)C(=O)c2ccc(NS(=O)(=O)c3ccc(Oc4ccccc4)cc3)cc2OC[C@H](C)NC[C@H]1C | -12.1 | . | . | 98.9*
Cc1nc(Nc2nc3ccccc3o2)nc(C)c1C | . | 4.5 | -1.7 | .
Cc1ccccc1OCCCCn1cnc2ccccc21 | -1.9 | . | . | -0.4
N#Cc1nc(-c2ccc(Cl)cc2)oc1NCCc1ccccn1 | -4.9 | 27.3 | 36.3* | -0.8
Cc1ccc(OCc2cc(C(=O)N3CC4C[C@@H]5CC3C[C@H](C4)C5)no2)cc1C | -2.4 | 109.9* | 19.7 | -0.8
COc1ccccc1CNc1nc2cc(-c3sccc3C)sc2c(=O)n1C | -0.7 | . | 37.7* | -1.5
COC(=O)C[C@@H]1CC[C@H]2[C@@H](COc3ccc(NC(=O)c4cccc(F)c4)cc3C(=O)N2C)O1 | 3.2 | . | . | -2.6
CN(C(=O)/C=C/c1ccccc1)C1CCS(=O)(=O)C1 (configuration not stated) | -2.1 | -4.6 | 1.1 | 0.0
SMILES | PGC1a acetyl inh | MITF TRPM1 HTS | Wnt bcat act | Cneo AK release
O=C(CNC(=O)c1ccccc1Cl)c1ccccc1 | . | 35.2 | 13.6 | -1.5
O=C(Nc1ccccc1F)Nc1ccccc1F | . | 40.5 | 54.5* | -2.8
Cc1ccc(C(=O)Nc2cccc(-c3ccc(N4CCOCC4)nn3)c2)cc1 | . | 75.1 | 36.0* | -8.1
C[C@@H]1CCCCO[C@H](CN(C)S(=O)(=O)c2cn(C)cn2)[C@@H](C)CN([C@@H](C)CO)C(=O)c2cc(N(C)C)ccc2O1 | -0.4 | . | . | 0.5
CC1SCC(=NOCc2ccccc2)CS1 (configuration not stated) | -9.3 | . | 48.5* | -3.2
C[C@@H]1CN([C@H](C)CO)C(=O)c2cc(C#CCN(C)C)cnc2O[C@@H]1CN(C)C(=O)c1cccnc1 | 5.7 | . | . | 1.7
Cn1c(COc2ccccc2)nc2ccccc21 | 17.2 | . | 42.3* | -2.1
COc1ccc(CCN(Cc2ccccn2)C(=S)Nc2cccc(C)c2)cc1OC | -7.3 | 6.1 | 44.7* | -0.9
COc1cc(/C=N/N(c2ccccc2)c2ccccc2)ccc1O | 4.3 | . | -0.3 | -2.3
C[C@H]1CN([C@@H](C)CO)C(=O)c2cc(NS(=O)(=O)c3cccs3)ccc2O[C@@H]1CN(C)S(=O)(=O)c1ccc(Cl)cc1 | 4.7 | . | . | -2.4
CCS(=O)(=O)Nc1ccc2c(c1)C(=O)N(C)C[C@@H](OC)[C@@H](C)CN(C)[C@H](C)CO2 | -1.1 | . | . | -4.9
CC(=O)Nc1sc2c(c1-c1nc3ccccc3s1)CN(C(C)C)CC2 | 51.9* | -61.6 | 58.2* | -0.8
Cc1nc(Nc2ccccc2)sc1-c1ccccc1 | -9.8 | 58.0 | 43.8* | .
Cn1ccnc1SCC(=O)Nc1cccc(C(F)(F)F)c1 | -16.4 | 23.4 | . | -0.8
Cn1nc(-c2ccccn2)nc2c(=O)n(C)c(=O)nc1-2 | 79.6* | -103.3 | -22.0 | -3.6
Cc1cc(C)nc(N/N=C/c2cc3c(cc2[N+](=O)[O-])OCO3)n1 | . | -10.1 | 55.6* | .
CCc1cc2c(=O)c(-c3nc(C)cs3)coc2cc1O | -3.9 | 47.9 | 38.9* | 0.7
O=C(Nc1ccc(Cl)cc1)Nc1ccccc1C(=O)NCc1ccco1 | -6.4 | 25.4 | 40.2* | -1.1
COc1ccc(C(=O)C(CN2CCOCC2)c2ccccc2)cc1 (configuration not stated) | 32.3 | -83.5 | -12.5 | -11.4
CC(C)Cc1ccc(/C=C/C(=O)N2CCOCC2)cc1 | 6.7 | 102.7* | 16.8 | -2.2
CCC(=O)N1CC(=O)N2[C@H](CO)[C@H](c3ccc(C#CCc4ccccc4)cc3)[C@@H]2C1 | -9.0 | . | . | .
CCC(=O)Nc1ccc2oc(-c3ccccc3Br)nc2c1 | -24.1 | 130.2* | . | -0.8
Cc1ccc2nc(N/C(=N/S(=O)(=O)c3ccc(F)cc3)c3ccccc3)sc2c1 | . | 24.6 | 2.1 | -3.0
CC(C)c1ccc(CNc2ccc([N+](=O)[O-])cn2)cc1 | -53.3 | 88.8* | 7.4 | .
CCCNC(=O)Nc1ccc2c(c1)OC[C@@H](C)N(CCC(F)(F)F)C[C@H](C)[C@@H](OC)CN(C)C2=O | 5.4 | . | . | -2.7
SMILES | PGC1a acetyl inh | MITF TRPM1 HTS | Wnt bcat act | Cneo AK release
COc1ccc2oc(C(=O)Nc3nnc(C)s3)c(C)c2c1 | 1.6 | 37.5 | 34.4* | -0.5
CC(=O)NC(CC(=O)NNC(=O)COc1c(C)cccc1C)c1ccccc1 (configuration not stated) | . | -3.9 | 61.6* | .
COc1ccccc1OCC(=O)Nc1ncc(C)s1 | 0.8 | 79.9 | 36.1* | -0.6
O=C1/C(=C\c2ccc(O)cc2)SC(=S)N1/N=C/c1ccc(O)cc1 | 3.0 | 12.4 | 50.8* | -4.0
Cc1ccc(-c2cnc3c(c2)C(=O)N([C@@H](C)CO)C[C@H](C)[C@H](CN(C)S(C)(=O)=O)O3)cc1 | 5.2 | . | . | .
Cc1noc(C)c1S(=O)(=O)Nc1ccc2c(c1)CC(=O)N([C@@H](C)CO)C[C@H](C)[C@@H](CN(C)Cc1ccc(C(=O)O)cc1)O2 | -2.1 | . | . | 1.1
